Source: PubChem
T cell modulator: T cell immune modulation candidate. 2C CD8+ T cell-vesicle binding, flow cytometry; stronger effect = lower value. response (vesicle binding), % at 7 µM. 0.068% of 330,000 active;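 active = response, share of CD8 T cells binding vesicles, and their 90th percentile fluorescence all below set limits, cut at about 80% in these data, passing the limit was not always enough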;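 also: values below 100% mean blocked vesicle binding to the CD8+ T cells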
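Test system: purified 2C TCR transgenic mouse naive CD8+ T cells. Probe or stimulus: QL9-peptide-loaded Drosophila micro-vesicles bearing Ld, ICAM-1 and B7-1. Incubation: binding step 1.5 h, 37 °C, antibody labelling 20 min, ice. Measured by: flow cytometry of vesicle-bound cells.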
GRIN3A LBD mod: modulates the human NR3A ligand-binding domain | 2.5% of 340,000 active | NR3A LBD differential scanning fluorimetry, Tm shift; 0% = protein alone, 100% = glycine-bound protein | AID 1259313 | Tm shift relative to glycine control, % at 25 µM;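 active = melting temperature shift of at least 10% of the positive control shift, at one fixed dose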
Rtt109 Vps75: C. albicans Rtt109 histone acetyltransferase inhibition. Q5AAJ8. purified Rtt109/Vps75, ThioGlo CoA-SH fluorescence, 4 h. inhibition, % at 34.9 µM. 0.16% of 330,000 active;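 active = inhibition of at least 50% in every replicate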
JMJD2C inh: inhibitors of human GASC-1 (JMJD2C) demethylase; Q9H3R0; GST-JMJD2C(1-420) H3K9me3 demethylation, DELFIA europium; inhibition, % at 2.35 µM; 0.069% of 330,000 active;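 active = more than half of a compound's replicate wells show inhibition beyond 50%, single wells judged on their own value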;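 also: signal counts dimethyl H3K9 product captured on neutravidin plate; 0% = median of DMSO wells and 100% = 0.3 times that DMSO median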
Target sequence (Q9H3R0 1-420 limits assumed): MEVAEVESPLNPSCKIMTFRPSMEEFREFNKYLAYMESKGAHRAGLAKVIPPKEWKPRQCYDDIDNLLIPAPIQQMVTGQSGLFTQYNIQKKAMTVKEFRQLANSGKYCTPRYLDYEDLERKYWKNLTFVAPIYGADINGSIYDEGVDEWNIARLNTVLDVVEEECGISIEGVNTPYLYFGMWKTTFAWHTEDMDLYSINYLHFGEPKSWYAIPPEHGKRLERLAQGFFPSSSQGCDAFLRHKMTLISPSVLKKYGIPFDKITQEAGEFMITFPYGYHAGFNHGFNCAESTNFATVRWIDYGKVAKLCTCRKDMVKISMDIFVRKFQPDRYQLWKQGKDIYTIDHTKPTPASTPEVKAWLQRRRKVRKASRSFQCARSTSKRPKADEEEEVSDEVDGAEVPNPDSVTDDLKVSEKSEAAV
* hit, by the source's call; i = inactive; / = no result given. Hits are enriched below; roughly 2.8% of the tested compounds scored in any of these assays.

SMILES	T cell modulator	GRIN3A LBD mod	Rtt109 Vps75	JMJD2C inh
Cn1c(=O)c2c(nc(CN3CCN(C(c4ccccc4)c4ccccc4)CC3)n2CCCO)n(C)c1=O	309	-2	5	1
COc1ccc(C2CC(c3ccccc3Cl)=NN2c2ccc(S(N)(=O)=O)cc2)cc1 (stereo not given)	/	11*	-4	/
Cc1ccc(C(=O)N2CCC(C(=O)c3c(C)cc(C)cc3C)CC2)cc1	326	-2	0	0
CCOc1ccc(NC(=O)Nc2nc3ccc(S(C)(=O)=O)cc3s2)cc1	302	30*	-5	-2
CCC/C=C1/CCCOC(C(=O)NCc2ccc(S(C)(=O)=O)cc2)(C(F)(F)F)C1 (stereo not given)	102	1	-9	4
CCN(C(=O)COC(=O)c1ccccc1Oc1ccccc1)c1c(N)n(Cc2ccccc2)c(=O)[nH]c1=O	/	0	6	/
CCOc1ccc(NC(=O)CN(C)CC(=O)Nc2ccccc2SC)cc1OCC	190	18*	0	5
Cc1ccc(CNC(=O)c2ccccc2NC(=O)CN2CC(C)OC(C)C2)cc1 (stereo not given)	240	0	6	-9
COc1cccc(OC)c1C(=O)OCc1c(-c2ccccc2)ncc2ccccc12	278	-3	14	24
CCOc1cc(/C=N/NC(=O)Cn2nc([N+](=O)[O-])cc2C)cc(Br)c1OCc1ccccc1C	601	13*	-7	-4
O=C(Cn1c2ccccc2c(=O)c2cc([N+](=O)[O-])ccc21)Nc1ccccc1Cl	174	18*	5	12
Cc1cc(C)nc(NC(N)=NC(C)c2ccccc2)n1 (stereo not given)	229	-2	/	51*
Cc1ccccc1-n1sc2cc(F)ccc2c1=O	301	3	102*	5
Cc1ccc(S(=O)(=O)N2CCOCC2)cc1-c1n[nH]c(=S)n1-c1ccccc1	249	1	1	0
Cc1ccc(NC(=O)CSc2nnc(NC(=O)c3ccco3)s2)cc1	306	13*	/	-7
CC(=O)c1ccc(NC(=O)Nc2ccccc2)cc1	237	27*	3	3
COc1ccc(S(=O)(=O)N2CCN(C(=O)C3CC(=O)N(c4ccccc4F)C3)CC2)cc1OC (stereo not given)	/	5	0	/
CCOc1ccc(NC(=O)Nc2ccc3nccnc3c2)cc1	161	24*	1	-5
COc1ccccc1NC(=O)Nc1nc(CC(=O)Nc2ccc(N(C)C)cc2)cs1	148	24*	14	-2
Cc1ccc(-c2cc(C(=O)N/N=C/C(Br)=C/c3ccccc3)n[nH]2)o1	386	29*	5	22
Cc1ccc(C(=O)Nc2ccc(S(=O)(=O)N3CCOCC3)cc2)cc1Br	422	34*	/	59
CNC(=O)c1ccc(NC(=O)Nc2ccccc2)cc1	535	26*	-11	5
O=c1c2ccc(Cl)cc2nc2n1CC/C2=C\c1cccc(O)c1	214	23*	-4	1
CCN1/C(=C/C(C)=C/c2sc3ccccc3[n+]2CC)Sc2ccccc21	320	-14	134*	-2
COc1cc(/C=C2\SC(=N)N(c3ccc4c(c3)OCO4)C2=O)cc(OC)c1O	253	11*	-2	4
SMILES	T cell modulator	GRIN3A LBD mod	Rtt109 Vps75	JMJD2C inh
Nc1cc(-c2ccc(Br)cc2)nc2cc(-c3ccccc3)nn12	533	34*	0	17
CCOc1ccc(C(=O)NC(=S)Nc2ccc(NC(=O)c3ccco3)cc2)cc1[N+](=O)[O-]	156	41*	1	13
NC(N)=NN=C(c1ccc(F)cc1)c1ccc(C(F)(F)F)cc1	/	6	-6	/
COc1cc(OC)cc(-c2sc3ccc(OC)cc3c2-c2ccc(O)cc2)c1	292	7	7	2
COc1cc(C(C(=O)NC2CCCCC2)N(C(=O)Cc2c[nH]c3ccccc23)c2ccc(C)cc2)cc(OC)c1OC (stereo not given)	264	26*	-22	8
FC(F)Oc1ccc(NC(=S)NC2CCSc3ccccc32)cc1 (stereo not given)	411	17*	2	6
O=C(Nc1ccc(OCc2ccccc2)cc1)c1cccnc1	554	2	7	12
O=C(O)c1ccccc1NS(=O)(=O)c1ccc(NN=Cc2ccc(F)cc2)c([N+](=O)[O-])c1	482	12*	-5	5
CCOC(=O)/C(C(=O)Nc1ccccc1Br)=C1/NC(C)(C)Cc2ccccc21	100	13*	-3	-3
Nc1nc(N)c(N=Nc2ccc(Cl)cc2)c(=O)[nH]1	247	1	-4	-1
CCN(CC)S(=O)(=O)c1cc([N+](=O)[O-])ccc1NNC(=O)Nc1ccc(Cl)c(Cl)c1	335	18*	9	-1
CC(=O)c1cccc(N(CC(=O)NC2CCCC2)C(=O)c2csnn2)c1	i	-2	1	-10
CSc1ccccc1OCc1cc(C(=O)NCCn2nc(C)cc2C)no1	267	-1	32	-17
CC1CCCC(NC(=O)Cn2cc(C(F)(F)F)cc(Cl)c2=O)C1C (stereo not given)	256	1	0	4
CCc1nnc(NC(=O)c2sc3nc4cc(C)ccc4cc3c2N)s1	176	20*	5	-8
COc1ccc(NS(=O)(=O)c2cc([N+](=O)[O-])ccc2N/N=C\c2c(C)[nH]c3ccccc23)cc1	217	28*	1	-12
S=c1[nH]ccc2ccccc12	/	0	3	/
O=C(CCS(=O)(=O)c1ccccc1)Nc1ccc(-c2nc3ccccc3s2)cc1	242	4	-3	-2
CCOC(=O)C1=CN(Cc2ccco2)S(=O)(=O)NC1CC (stereo not given)	/	4	-8	/
O=C(NCCCN1CCCC1=O)c1ccc(S(=O)(=O)Nc2ccccc2F)cc1	289	0	0	-6
COC(C(=O)Nc1ccnn1C1CCN(Cc2ccc(C)o2)CC1)c1ccccc1 (stereo not given)	418	3	15	5
COc1ccc(S(=O)(=O)NCC(c2ccc(F)cc2)N2CCOCC2)cc1Br (stereo not given)	/	0	6	/
CCc1ccc(-c2cc(C)no2)cc1S(=O)(=O)NCCCN1CCN(c2ccccc2)CC1	415	-4	-6	7
CCC(C)C(CO)NCCCn1cnc(C(=O)Nc2ccc(C)c(C)c2)n1 (stereo not given)	/	1	4	/
CCOc1cccc(-c2c(C(=O)N/N=C/c3cccnc3)nnn2-c2nonc2N)c1	492	-2	8	-6
SMILES	T cell modulator	GRIN3A LBD mod	Rtt109 Vps75	JMJD2C inh
COc1ccc(C(CNC(=O)COc2ccccc2)N2CCCCC2)cc1 (stereo not given)	370	0	2	/
O=C(Nc1ccc([N+](=O)[O-])cc1)Nc1ccc(N2CCOCC2)c2nonc12	213	18*	1	-6
Cc1ccc(/C=N/NC(=O)c2cccc(S(=O)(=O)Nc3ccccc3Cl)c2)o1	201	-2	-3	-2
Cn1c(SC/C=C/c2ccccc2)nnc1-c1ccco1	176	12*	4	-13
Cc1cccc(C(=O)Nc2ccccc2C(=O)OCC(=O)Nc2ccc(C#N)cc2)c1	295	15*	4	-1
Cc1[nH]n(-c2ccccc2)c(=O)c1/C=C1\C=NN=C1c1ccccc1	i	-5	-14	2
COc1ccc(-c2csc(NC(=O)CN3C(=O)CCC3=O)n2)c(OC)c1	282	18*	5	11
